Broadly, the IC50 is the concentration that gives 50% inhibition. Read a low IC50 as inhibition by little substance. What is called GI50 is the concentration at which growth is held to half of that of the control. Higher therefore signals less potent growth inhibition.

Molecules are shown by their SMILES.

From ChEMBL document CHEMBL1153707 (Eur J Med Chem, 2010) come the findings set out here.

Test [1] addresses Glycogen synthase kinase-3 (Homo sapiens, UniProt P49840+P49841). The experiment in a line: Inhibition of human GSK3alpha/ GSK3-beta. The format is protein assay.
The target of test [2] is Casein kinase I isoform alpha/subunit beta (Homo sapiens, UniProt P48729+P67870). In words: Inhibition of human CK1-alpha/CK2beta. The format is protein-complex assay.
In test [3] the target is Cyclin-dependent kinase 5/CDK5 activator 1 (Homo sapiens, UniProt Q00535). In words: Inhibition of human CDK5/p25. The format is protein-complex assay. The procedure, abridged:
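CDK5/p25 kinase activity measured with 15 ATP and histone H1 as protein substrate; IC50 derived from dose-response curves.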

The subject of the next test is SF-268. In words: Cytotoxicity against human SF268 cells. The test is classed as functional.

Chain of Casein kinase I isoform alpha/subunit beta (P67870 whole entry, canonical isoform): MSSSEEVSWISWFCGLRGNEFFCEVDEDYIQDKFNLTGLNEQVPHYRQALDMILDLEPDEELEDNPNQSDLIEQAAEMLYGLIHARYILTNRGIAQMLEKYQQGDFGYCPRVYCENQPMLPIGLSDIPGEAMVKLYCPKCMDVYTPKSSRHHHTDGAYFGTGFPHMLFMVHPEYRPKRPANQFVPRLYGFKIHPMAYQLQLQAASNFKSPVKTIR
Chain of Casein kinase I isoform alpha/subunit beta (P48729 whole entry, canonical isoform): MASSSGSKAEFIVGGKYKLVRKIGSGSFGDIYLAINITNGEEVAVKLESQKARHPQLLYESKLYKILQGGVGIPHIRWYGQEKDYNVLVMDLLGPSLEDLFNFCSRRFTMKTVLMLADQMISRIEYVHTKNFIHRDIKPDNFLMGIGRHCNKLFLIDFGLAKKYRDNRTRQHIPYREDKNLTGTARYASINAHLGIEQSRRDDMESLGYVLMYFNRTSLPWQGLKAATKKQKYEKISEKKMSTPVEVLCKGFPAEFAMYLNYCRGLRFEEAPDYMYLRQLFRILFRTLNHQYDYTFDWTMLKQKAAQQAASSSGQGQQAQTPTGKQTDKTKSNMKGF
Chain of Cyclin-dependent kinase 5/CDK5 activator 1 (Q00535 whole entry): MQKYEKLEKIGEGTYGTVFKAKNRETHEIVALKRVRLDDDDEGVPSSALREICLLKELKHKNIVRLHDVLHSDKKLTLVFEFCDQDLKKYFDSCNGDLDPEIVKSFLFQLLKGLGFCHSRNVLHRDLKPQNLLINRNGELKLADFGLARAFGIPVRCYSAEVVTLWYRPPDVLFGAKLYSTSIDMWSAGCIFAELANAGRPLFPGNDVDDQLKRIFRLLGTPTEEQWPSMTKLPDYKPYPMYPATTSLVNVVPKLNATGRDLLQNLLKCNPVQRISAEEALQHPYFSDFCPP
Chain of Cyclin-dependent kinase 5/CDK5 activator 1 (Q15078 whole entry, further chain): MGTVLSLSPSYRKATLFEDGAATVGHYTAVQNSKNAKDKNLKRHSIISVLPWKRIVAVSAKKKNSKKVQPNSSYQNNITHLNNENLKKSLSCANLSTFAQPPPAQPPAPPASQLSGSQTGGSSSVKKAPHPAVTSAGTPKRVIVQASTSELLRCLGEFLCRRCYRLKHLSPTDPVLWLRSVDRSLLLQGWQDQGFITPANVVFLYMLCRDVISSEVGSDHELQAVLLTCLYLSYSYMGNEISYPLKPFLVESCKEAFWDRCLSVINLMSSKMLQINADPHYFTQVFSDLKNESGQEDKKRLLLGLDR

For `CN1C(=O)/C(=C/c2ccc3c(c2)OCO3)N=C1NCC/N=C/c1ccc2c(c1)OCC2`, the figures for the IC50 in test [1], in test [2] and in test [3] were 15 µM, over 100 µM and over 100 µM, respectively.
Consider `COc1ccc(CNCCNC2=N/C(=C\c3ccc4c(c3)OCO4)C(=O)N2C)cc1`, for which the IC50 is over 10 µM in test [1], over 100 µM in test [2] and over 100 µM in test [3].
As for `CN1C(=O)/C(=C/c2ccc3c(c2)OCO3)N=C1NCCNCc1ccccc1`, the IC50 in test [1] is over 10 µM; in test [2] it was over 100 µM; in test [3] it was over 100 µM.
`CN1C(=O)/C(=C/c2ccc3c(c2)OCO3)N=C1NCC/N=C/c1ccc([N+](=O)[O-])cc1`: the IC50 in test [1], in test [2] and in test [3] was over 100 µM each time.
On to `CN1C(=O)/C(=C/c2ccc3c(c2)OCO3)N=C1NCCNCc1ccc2c(c1)OCO2`, for which the 50% inhibitory concentration (IC50) in test [1] was over 10 µM; in test [2] it was over 100 µM; in test [3] it was over 100 µM.
Regarding `CN1C(=O)/C(=C/c2ccc3c(c2)OCO3)N=C1NCCNCc1ccc2c(c1)OCC2`, the IC50 in test [1] was over 10 µM; in test [2] it was over 100 µM; in test [3], over 100 µM.
Turning to `COc1cc(/C=C2\N=C(N)NC2=O)ccc1O` [POLYANDROCARPAMINE A], the GI50 in the test with SF-268 turned out to be 65 µM. In other words, the double-digit micromolar range.
As for `CN1C(=O)/C(=C/c2ccc3c(c2)OCO3)N=C1NCC/N=C/c1ccc2c(c1)OCO2`, the IC50 was 0.86 µM in test [1], over 100 µM in test [2] and over 100 µM in test [3].
`COc1cc(/C=N/CCNC2=N/C(=C\c3ccc4c(c3)OCO4)C(=O)N2C)cc(OC)c1OC`: the half-inhibitory concentration (IC50) in test [1], in test [2] and in test [3] was over 100 µM throughout.
For the molecule `CN1C(=O)/C(=C/c2ccc3c(c2)OCO3)N=C1NCC/N=C/c1ccc(Cl)cc1`, the 50% inhibitory concentration (IC50) in test [1], in test [2] and in test [3] was over 100 µM throughout.
Take `CN1C(=O)/C(=C/c2ccc3c(c2)OCO3)N=C1NCC/N=C/c1ccccc1`: the IC50 in test [1] was 7 µM; in test [2], over 100 µM; in test [3], over 100 µM.
For `CN1C(=O)/C(=C/c2ccc3c(c2)OCO3)N=C1NCCNCc1ccc(Cl)cc1`, the IC50 in test [1], in test [2] and in test [3] was over 100 µM in each case.
Consider `CN1C(=O)/C(=C/c2ccc3c(c2)OCO3)N=C1NCCN.Cl`, for which the figures for the IC50 in test [1], in test [2] and in test [3] were 1.4 µM, over 100 µM and over 100 µM, respectively.
Take `CN1C(=O)/C(=C/c2ccc3c(c2)OCO3)N=C1NCCNCc1ccc([N+](=O)[O-])cc1`: the half-inhibitory concentration (IC50) in test [1], in test [2] and in test [3] was over 100 µM in each case.
For the molecule `COc1cc(CNCCNC2=N/C(=C\c3ccc4c(c3)OCO4)C(=O)N2C)cc(OC)c1OC`, the IC50 in test [1], in test [2] and in test [3] was over 100 µM in each case.
`CN1C(=O)/C(=C/c2ccc3c(c2)OCO3)N=C1NCC/N=C/c1ccc2c(c1)OCCO2`: the IC50 is 38 µM in test [1], over 100 µM in test [2] and over 100 µM in test [3].
Turning to `CN1C(=O)/C(=C/c2ccc3c(c2)OCO3)N=C1N` [LEUCETTAMINE B], the half-maximal inhibitory concentration (IC50) in test [1] was 15 µM; in test [2], over 100 µM.
In the case of `COc1ccc(/C=N/CCNC2=N/C(=C\c3ccc4c(c3)OCO4)C(=O)N2C)cc1`, the half-inhibitory concentration (IC50) is 7.3 µM in test [1], over 100 µM in test [2] and over 100 µM in test [3].
With `CN1C(=O)/C(=C/c2ccc3c(c2)OCO3)N=C1NCCNCc1ccc2c(c1)OCCO2`, the results for the IC50 in test [1], in test [2] and in test [3] were over 10 µM, over 100 µM and over 100 µM, respectively.
